Hits are enriched below; roughly 3% of the tested compounds scored in any of these assays.
ANO1 activ – TMEM16A chloride channel activators or potentiators, primary screen, cell-based, HTS. Anoctamin-1 (Mus musculus), Q8BHY3. HEK293 TMEM16A/YFP-H148Q/I152L, iodide quench fluorescence; active compounds read low. B-score at 10 µM. actives 0.3% (n = 340,000). AID 623877, 2012;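 active = fluorescence-ratio B-score plate-corrected deviation score at least 3 library SD below zero, with starting fluorescence score within 5 deviations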;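 also: channel opened by trigger with iodide after compound preincubation; score built on the fluorescence ratio of max minus min over baseline; more negative score means more quench and so TMEM16A activation or potentiation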
Kir21 block – inhibitors of mouse Kir2.1 inward-rectifier potassium channel; B-score at 10 µM; AID 1672, 2009; actives 0.85% (n = 310,000); HEK293-Kir2.1, FluxOR thallium flux fluorescence; active compounds read low;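 active = fluorescence ratio B-score at or below minus 3 SD of library scores, with starting-brightness B-score within 2 SD, cut at about -4.2 in these data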;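 also: channel flux triggered by added potassium and thallium sulfate stimulus; B-score of peak minus minimum fluorescence over baseline after thallium stimulus; more negative B-score means stronger Kir2.1 block with less thallium influx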
Target sequence (P35561 whole entry, looked up): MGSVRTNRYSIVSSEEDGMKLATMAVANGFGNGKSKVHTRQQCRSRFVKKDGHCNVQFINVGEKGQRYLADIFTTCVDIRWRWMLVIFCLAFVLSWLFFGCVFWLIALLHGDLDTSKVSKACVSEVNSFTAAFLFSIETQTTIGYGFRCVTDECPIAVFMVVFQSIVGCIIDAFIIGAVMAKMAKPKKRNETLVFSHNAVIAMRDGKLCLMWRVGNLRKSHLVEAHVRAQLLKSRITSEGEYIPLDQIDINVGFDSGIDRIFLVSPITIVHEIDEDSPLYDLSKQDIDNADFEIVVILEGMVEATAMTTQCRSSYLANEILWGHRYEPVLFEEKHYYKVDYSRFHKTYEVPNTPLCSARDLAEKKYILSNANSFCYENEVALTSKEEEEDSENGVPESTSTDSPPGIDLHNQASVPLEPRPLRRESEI
DNA FID counter – compounds displacing fluorescent DNA intercalator, primary screen, artefact control for HCV NS3 helicase inhibitor project, biochemical, FID fluorescence | DNA fluorescent intercalator displacement | inhibition, % at 7.9 µM | actives 0.17% (n = 290,000); in the data active = inhibition above about 37%;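 also: 0% = vehicle and 100% = reference compound; higher means more ethidium bromide displaced from hairpin DNA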
SR-BI DiI inh – inhibitors of SR-BI mediated HDL lipid uptake, primary screen, ldlA[mSR-BI] cells, fluorescence, single point | ldlA[mSR-BI] CHO cells, DiI-HDL uptake fluorescence, 3 h | actives 0.96% (n = 320,000) | inhibition, % at 12.5 µM | AID 488896, 2010 | Scavenger receptor class B member 1 (Mus musculus), Q61009;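 active = mean replicate inhibition of at least 70% and a set share of replicates each scoring 70 or more; inconclusive = meets just one of the two criteria; inactive = fails both criteria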;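 also: 0% = median of neutral control wells and 100% = median of positive control wells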
TMEM16A inh – TMEM16A chloride channel inhibitors, primary screen, cell-based, HTS; HEK293 TMEM16A/YFP iodide influx fluorescence, ionomycin; normalized B-score (activity score, 25-100; higher = stronger inhibition) at 10 µM; actives 1.2% (n = 310,000);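 active = ratio plate-corrected score three or more library SD toward inhibition, starting fluorescence score within five deviations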;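 also: score derived from kinetic fluorescence span divided by baseline fluorescence per well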
SR-BI DiI-HDL act – activators of SR-BI mediated DiI-HDL uptake, primary screen, ldlA[mSR-BI] CHO cells, DiI fluorescence. activation, % at 12.5 µM. 3 h; 100 = double the neutral-control signal. AID 504775, 2011. actives 0.096% (n = 320,000);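 active = mean replicate activation of at least 60% and every replicate at or above 60%; inconclusive = mean or all-replicate condition met, but not both; inactive = mean below 60% and not all replicates reaching 60%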;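 also: 0% = median plate neutral-control signal and 100% = twice that signal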
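System: CHO ldlA[mSR-BI] cells / Medium: HEPES-buffered (25 mM, pH 7.4) F12 plus 0.5% BSA / Probe or stimulus: labelled HDL, 10 µg/mL / Doses: single compound concentration, delivered by pin transfer / Schedule: 3 h, 37 °C / Measured by: DiI fluorescence, bottom read / Measure: cell-associated DiI fluorescence as measure of HDL uptake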
Starred values were filed as active, the others as inactive; i = inactive; u = inconclusive; x = no result given.

SMILES	ANO1 activ	Kir21 block	DNA FID counter	SR-BI DiI inh	TMEM16A inh	SR-BI DiI-HDL act
O=[N+]([O-])c1cccc(-c2ccc(/C=N/Nc3nc(N4CCCCC4)nc(N4CCCCC4)n3)o2)c1	i	0.29	-3	84*	i	-84
Cc1ccc(-c2cc(C(=O)N/N=C/c3c[nH]c4ccccc34)[nH]n2)cc1	-5.4*	0.75	7	89*	x	-89
CC(c1nnnn1C(C)(C)C)N(Cc1cccnc1)Cc1ccccc1Cl (configuration not stated)	i	-4.3*	-26	-13	i	13
O=C(COc1ccc(-n2ccnc2)cc1)Nc1cccc(Cl)c1	i	0.58	-2	4	25*	-4
COc1ccc(C(=O)NNC2=C(C(=O)C(F)(F)F)CCC2)cc1	i	1.7	-15	95*	i	-95
COc1c(C)cc(C(=O)C2CCCN(Cc3cnc(N4CCOCC4)s3)C2)cc1C (configuration not stated)	i	-1.6	19	-3	i	3
COc1cc(C(=O)N2CCN(C(=O)c3cc(-c4ccc(Br)cc4)n[nH]3)CC2)cc(OC)c1OC	i	1.6	-67	70	i	-70
O=C(c1cc(COc2ccc3ncccc3c2)on1)N1CCCCCC1	i	0.98	-25	-30	i	30
COc1ccc(NC(=O)c2sc3nc(N4CCCC4)c4c(c3c2N)CC(C)(C)OC4)cc1	i	0.02	-30	73*	i	-73
COc1ccc(NS(=O)(=O)c2cc(NS(=O)(=O)c3cc(C(=O)O)ccc3OC)ccc2C)cc1	i	x	x	-31	x	31
Cc1ccc(C2(c3ccccc3)NC(=O)N(CC(=O)NC3CCS(=O)(=O)C3)C2=O)cc1C (configuration not stated)	i	x	x	-11	x	11
O=[N+]([O-])c1ccc(Sc2nccn2Cc2ccccc2)cc1	i	-5*	-7	1	i	-1
CCOc1ccc(NC(=O)CN2CCN(CC(=O)Nc3cccc(F)c3)CC2)cc1	i	x	-4	50	i	-50
O=[N+]([O-])c1ccc(NC(=S)NCCc2ccc(Cl)cc2)cc1	i	-0.44	17	x	100*	x
Cc1cc(C)c(S(=O)(=O)N2CCN(C(=O)c3ccccc3OCc3c(C)noc3C)CC2)c(C)c1	i	x	x	28	x	-28
Cc1nn(-c2ccccc2)c2c1C(c1ccc(O)c(O)c1)N1C(=N2)C(Nc2ccccc2)=Nc2ccccc21 (configuration not stated)	i	-0.01	-8	17	i	-17
Cc1ccc(O)c(C2=NNC(O)(C(F)(F)F)C2)c1 (configuration not stated)	i	-0.72	0	8	25*	-8
O=C1CSC(c2ccc(Cl)cc2)N1C1CCCCC1 (configuration not stated)	i	-6.1*	-26	-4	i	4
COc1ccc(-c2nn(-c3ccccc3)cc2C(=O)N2CCN(S(=O)(=O)c3cccc(F)c3)CC2)cc1	i	0.17	x	23	i	-23
CNc1nc(OCCNC(=O)Nc2ccccc2)nc(N2CCOCC2)n1	i	3.2	-6	-9	i	9
CCOc1ccc(OCC(O)CN2CCc3ccccc3C2)cc1 (configuration not stated)	i	-1.6	-3	2	i	-2
O=C(N/N=C/c1cc([N+](=O)[O-])ccc1O)c1ccc2c(c1)OCCO2	i	0.87	-1	131*	i	-131
O=C(NCCc1ccccn1)C1CCCN1S(=O)(=O)c1ccc(Cl)cc1 (configuration not stated)	i	2	-14	x	i	x
O=C(N=C1SC2CS(=O)(=O)CC2N1c1ccc(OC(F)(F)F)cc1)C1CC1 (configuration not stated)	i	0.07	-25	-23	i	23
Cc1ccc(SCC(=O)Nc2cc([N+](=O)[O-])ccc2O)cc1	i	0.37	0	-18	25*	18
